Key:
[1] = biological target: T1, Transient receptor potential cation channel subfamily V member 1 (Rattus norvegicus, UniProt O35433); assay: Displacement of [3H]RTX from rat TRPV1 expressed in CHO cells; format: cell-based
Method in brief: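 Competitive binding against [3H]RTX on rat TRPV1 heterologously expressed in CHO cells. Affinity reported as Ki (nM). Values are mean ± SEM from 3 or more experiments.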

[2] = biological target: T1, Transient receptor potential cation channel subfamily V member 1; assay: Agonist activity at rat TRPV1 expressed in CHO cells by 45Ca2+ uptake assay; format: functional, cell-based
[3] = biological target: T1, Transient receptor potential cation channel subfamily V member 1; assay: Antagonist activity at rat TRPV1 expressed in CHO cells by 45Ca2+ uptake assay

T1 sequence (O35433 whole entry): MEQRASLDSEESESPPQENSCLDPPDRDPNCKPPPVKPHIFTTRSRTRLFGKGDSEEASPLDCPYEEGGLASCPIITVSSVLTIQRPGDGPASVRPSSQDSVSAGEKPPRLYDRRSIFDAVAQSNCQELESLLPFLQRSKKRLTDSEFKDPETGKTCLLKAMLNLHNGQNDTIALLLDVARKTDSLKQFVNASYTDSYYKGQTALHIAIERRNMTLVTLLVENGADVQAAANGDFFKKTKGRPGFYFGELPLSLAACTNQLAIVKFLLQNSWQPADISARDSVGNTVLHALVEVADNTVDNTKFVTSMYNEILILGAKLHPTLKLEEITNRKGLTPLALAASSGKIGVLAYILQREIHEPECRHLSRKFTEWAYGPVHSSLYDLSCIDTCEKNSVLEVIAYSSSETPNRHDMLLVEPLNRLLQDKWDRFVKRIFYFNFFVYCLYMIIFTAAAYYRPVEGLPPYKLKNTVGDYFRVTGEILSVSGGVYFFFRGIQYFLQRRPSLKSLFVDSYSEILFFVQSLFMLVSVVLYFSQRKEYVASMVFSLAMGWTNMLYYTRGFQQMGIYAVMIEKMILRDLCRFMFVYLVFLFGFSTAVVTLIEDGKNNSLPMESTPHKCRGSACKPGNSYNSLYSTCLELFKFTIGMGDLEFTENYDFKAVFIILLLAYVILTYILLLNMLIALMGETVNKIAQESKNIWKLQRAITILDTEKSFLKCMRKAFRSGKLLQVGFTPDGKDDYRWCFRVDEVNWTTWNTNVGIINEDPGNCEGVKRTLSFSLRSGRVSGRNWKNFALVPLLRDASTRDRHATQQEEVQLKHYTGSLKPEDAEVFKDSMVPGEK

Ki ([1]; read-out: Ki)	EC50 [2]	Ki [3]	Ki ([1]; cho)	Compound
7800 nM	Not Active	5350 nM		COc1ccc(CNC(=O)C(C)c2ccc(NS(C)(=O)=O)c(F)c2)cc1 (centres undefined)
2100 nM	Not Active			CC(NC(=O)Cc1ccc(C(C)(C)C)cc1)c1ccc(NS(C)(=O)=O)c(F)c1 (centres undefined)
3100 nM	Not Active	930 nM		Cc1ccc(CNC(=O)C(C)c2ccc(NS(C)(=O)=O)c(F)c2)cc1 (centres undefined)
130 nM	Not Active			CC(C(=O)NCCC(c1ccccc1)c1ccccc1)c1ccc(NS(C)(=O)=O)c(F)c1 (centres undefined)
93 nM	Not Active	20.8 nM		CC(C(=O)NCc1ccc(C2CCCC2)cc1)c1ccc(NS(C)(=O)=O)c(F)c1 (centres undefined)
96 nM	Not Active	32.1 nM		Cc1ccc(C(CCNC(=O)C(C)c2ccc(NS(C)(=O)=O)c(F)c2)c2ccc(C)cc2)cc1 (centres undefined)
	Not Active			CC(C(=O)NCC=C1c2ccccc2CCc2ccccc21)c1ccc(NS(C)(=O)=O)c(F)c1 (centres undefined)
	Not Active			CC(NC(=O)/C=C/c1ccc(C(C)(C)C)cc1)c1ccc(NS(C)(=O)=O)c(F)c1 (centres undefined)
	Not Active			CC(C(=O)NCc1ccc(Cl)c(Cl)c1)c1ccc(NS(C)(=O)=O)c(F)c1 (centres undefined)
	Not Active			CC(C)(C)c1ccc(CNC(=O)C2(c3ccc(NS(C)(=O)=O)cc3)CC2)cc1
188 nM	Not Active	148 nM		CC(C(=O)NCC1CC1(c1ccccc1)c1ccccc1)c1ccc(NS(C)(=O)=O)c(F)c1 (centres undefined)
29.6 nM	Not Active	24.5 nM		CC(C(=O)NCC=C(c1ccc(Cl)cc1)c1ccc(Cl)cc1)c1ccc(NS(C)(=O)=O)c(F)c1 (centres undefined)
	Not Active			CC(NC(=O)CCc1ccc(C(C)(C)C)cc1)c1ccc(NS(C)(=O)=O)c(F)c1 (centres undefined)
	Not Active			Cc1ccc(/C=C/CNC(=O)C(C)c2ccc(NS(C)(=O)=O)c(F)c2)cc1C (centres undefined)
	Not Active			CC(C(=O)NC1CCCc2ccccc21)c1ccc(NS(C)(=O)=O)c(F)c1 (centres undefined)
44 nM	Not Active	40 nM		CC(C(=O)NCc1ccc(C(C)(C)C)cc1C#N)c1ccc(NS(C)(=O)=O)c(F)c1 (centres undefined)
79 nM	Not Active	24.8 nM		CC(C(=O)NCCC(c1ccc(F)cc1)c1ccc(F)cc1)c1ccc(NS(C)(=O)=O)c(F)c1 (centres undefined)
121 nM	Not Active	31 nM		Cc1ccc(C(CCNC(=O)C(C)c2ccc(NS(C)(=O)=O)c(F)c2)c2ccc(F)cc2)cc1 (centres undefined)
414 nM	Not Active	707 nM		COc1cc(C(C)(C)C(=O)NCc2ccc(C(C)(C)C)cc2)ccc1NS(C)(=O)=O
	Not Active			CC(C(=O)NCC=C(c1ccc(F)cc1)c1ccc(F)cc1)c1ccc(NS(C)(=O)=O)c(F)c1 (centres undefined)
	Not Active			COc1cc(C2(C(=O)NCc3ccc(C(C)(C)C)cc3)CC2)ccc1NS(C)(=O)=O
115 nM	Not Active	47 nM		CC(C(=O)NCCN(c1ccccc1)c1ccccc1)c1ccc(NS(C)(=O)=O)c(F)c1 (centres undefined)

Ki ([1]; read-out: Ki)	EC50 [2]	Ki [3]	Ki ([1]; cho)	Compound
430 nM	Not Active			CC(C)(C)c1ccc(CNC(=O)C(C)(C)c2ccc(NS(C)(=O)=O)cc2)cc1
411 nM	Not Active	55.5 nM		CC(C(=O)NCc1ccc(C2CC2)cc1)c1ccc(NS(C)(=O)=O)c(F)c1 (centres undefined)
	Not Active			CC(C)(C)c1ccc(CNC(=O)C(C)(C)c2ccc(NS(C)(=O)=O)c(F)c2)cc1
138 nM	Not Active	43 nM		CC(C(=O)NCc1ccc(C2CCCCC2)cc1)c1ccc(NS(C)(=O)=O)c(F)c1 (centres undefined)
117 nM	Not Active	163 nM		CC(C(=O)NCC=C1c2ccccc2C=Cc2ccccc21)c1ccc(NS(C)(=O)=O)c(F)c1 (centres undefined)
30.9 nM	Not Active			Cc1ccc(C(=CCNC(=O)C(C)c2ccc(NS(C)(=O)=O)c(F)c2)c2ccc(C)cc2)cc1 (centres undefined)
502 nM	Not Active	107 nM		CC(C(=O)NCc1ccc(I)cc1)c1ccc(NS(C)(=O)=O)c(F)c1 (centres undefined)
	Not Active			CC(C(=O)NCCc1ccc(C(C)(C)C)cc1)c1ccc(NS(C)(=O)=O)c(F)c1 (centres undefined)
	Not Active			CC(C(=O)NOCc1ccccc1)c1ccc(NS(C)(=O)=O)c(F)c1 (centres undefined)
	Not Active			Cc1ccc(CCCNC(=O)[C@H](C)c2ccc(NS(C)(=O)=O)c(F)c2)cc1C
	Not Active			CC(C(=O)NC/C=C/c1ccc(Cl)cc1)c1ccc(NS(C)(=O)=O)c(F)c1 (centres undefined)
	Not Active			CC(C(=O)NCc1ccc(-c2ccccc2)cc1)c1ccc(NS(C)(=O)=O)c(F)c1 (centres undefined)
47 nM	Not Active	12.7 nM		CC(C(=O)NCc1ccc(C(C)(C)C)cc1Br)c1ccc(NS(C)(=O)=O)c(F)c1 (centres undefined)
	Not Active			CC(C(=O)NCc1ccc(C(F)(F)F)cc1)c1ccc(NS(C)(=O)=O)c(F)c1 (centres undefined)
	Not Active			CC(C)c1ccc(CNC(=O)C(C)c2ccc(NS(C)(=O)=O)c(F)c2)cc1 (centres undefined)
162 nM	Not Active	15 nM		CC(C(=O)NCc1ccc(C2C=CCC2)cc1)c1ccc(NS(C)(=O)=O)c(F)c1 (centres undefined)
412 nM	Not Active	250 nM		CC(C(=O)NCc1ccc(Br)cc1)c1ccc(NS(C)(=O)=O)c(F)c1 (centres undefined)
	Not Active			CC(C(=O)NC(c1ccccc1)c1ccccc1)c1ccc(NS(C)(=O)=O)c(F)c1 (centres undefined)
	Not Active			CC(C(=O)NCc1ccc(Cl)cc1)c1ccc(NS(C)(=O)=O)c(F)c1 (centres undefined)
	Not Active		Not Active	CC(C)(C)c1ccc(CNC(=O)C2(c3ccc(NS(C)(=O)=O)c(F)c3)CC2)cc1
	Not Active			CC(C(=O)NCC(c1ccccc1)c1ccccc1)c1ccc(NS(C)(=O)=O)c(F)c1 (centres undefined)

Compound	Ki ([1]; read-out: Ki)	EC50 [2]	Ki [3]	Ki ([1]; cho)
Cc1ccc(CCCNC(=O)C(C)c2ccc(NS(C)(=O)=O)c(F)c2)cc1C (racemic)	413 nM	Not Active	97 nM	
Cc1ccc(CCCNC(=O)[C@@H](C)c2ccc(NS(C)(=O)=O)c(F)c2)cc1C	257 nM	Not Active		

Source: ChEMBL document CHEMBL1938335, “2-(4-Methylsulfonylaminophenyl) propanamide TRPV1 antagonists: Structure-activity relationships in the B and C-regions” (Bioorg Med Chem, 2012)
